≈ marks a conversion by molar mass, not a printed value. Calls of active or inactive are those of the source. The calls are words filed in the database; no cut-off is given here.
Experiments:
Staphylococcus aureus [1] = test: Antibacterial activity against Staphylococcus aureus SCV isolated from cystic fibrosis patient infected in human THP-1 cells assessed as log reduction of intracellular CFU level after 24 hrs in presence of thymidine; assay type: functional, organism-based
Procedure, shortened: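 SCV-infected THP-1 macrophages are exposed 24 h after phagocytosis to antibiotic, with 100 mg/liter thymidine added to the culture medium together with the drug. Read-out is change in log CFU per mg cell protein from the initial inoculum. Data are means ± SD, n = 3; significance by ANOVA with Tukey's test.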

Staphylococcus aureus [2] = test: Antibacterial activity against revertant Staphylococcus aureus at pH 7.4 after 24 hrs by broth microdilution method
Staphylococcus aureus [3] = test: Antibacterial activity against Staphylococcus aureus SCV isolated from cystic fibrosis patient at pH 7.4 after 48 hrs by broth microdilution method in absence of thymidine; assay type: functional
Procedure, shortened: (§1)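 MIC by CLSI broth microdilution in cation-adjusted MH II broth. For oritavancin, 0.002% polysorbate-80 was added and non-tissue-culture-treated plates were used to limit binding to plastic. Plates were read at 24 h for normal and revertant strains and at 48 h for the SCV. Where stated, the SCV was tested with 100 mg/liter thymidine. Growth was aerobic.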

Staphylococcus aureus [4] = test: Antibacterial activity against normal phenotype Staphylococcus aureus at pH 7.4 after 24 hrs by broth microdilution method
Staphylococcus aureus [5] = test: Antibacterial activity against Staphylococcus aureus SCV isolated from cystic fibrosis patient at pH 7.4 after 48 hrs by broth microdilution method in presence of thymidine; assay type: functional; procedure, shortened: as §1
Staphylococcus aureus [6] = test: Antibacterial activity against Staphylococcus aureus SCV isolated from cystic fibrosis patient in cation-adjusted MH 2 broth at pH 5.5 after 48 hrs by broth microdilution method; assay type: functional
Procedure, shortened: (§2)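 MIC by CLSI broth microdilution in cation-adjusted MH II broth adjusted to pH 5.5. Readings were taken at 48 h for the SCV and at 24 h for the normal-phenotype strain.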

Staphylococcus aureus [7] = test: Antibacterial activity against normal phenotype Staphylococcus aureus in cation-adjusted MH 2 broth at pH 5.5 after 24 hrs by broth microdilution method; assay type: functional; procedure, shortened: as §2
[8] = Cmax in human plasma; assay type: ADME, organism-based; conditions: plasma
[9] = Fraction unbound in human plasma
Staphylococcus aureus [10] = test: Antibacterial activity against Staphylococcus aureus SCV isolated from cystic fibrosis patient in cation-adjusted MH 2 broth assessed as log reduction of extracellular CFU after 5 hrs; assay type: functional
Procedure, shortened: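 Broth exposure to total drug levels mimicking human serum Cmax, same concentrations as the intracellular assay, for 5 or 24 h. Medium is CA-MH broth, with 0.002% polysorbate-80 when oritavancin is tested. Samples are plated on brain heart infusion agar and incubated 48 h before SCV colonies are counted. Read-out is Δlog CFU/ml from the initial inoculum.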

Staphylococcus aureus [11] = test: Antibacterial activity against revertant Staphylococcus aureus infected in human THP-1 cells assessed as log reduction of extracellular CFU level after 24 hrs; assay type: functional, organism-based
Staphylococcus aureus [12] = test: Antibacterial activity against normal phenotype Staphylococcus aureus in infected in human THP-1 cells assessed as log reduction of extracellular CFU level after 24 hrs; assay type: functional, organism-based
Staphylococcus aureus [13] = test: Antibacterial activity against Staphylococcus aureus SCV isolated from cystic fibrosis patient infected in human THP-1 cells assessed as log reduction of intracellular CFU after 5 hrs; assay type: functional
Procedure, shortened: (§3)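 THP-1 macrophages are infected with the SCV strain, then extracellular bacteria are eliminated after phagocytosis. Drug is added at total concentrations mimicking human serum Cmax for 5, 24 or 72 h. Lysates are plated on brain heart infusion agar and counted after 48 h. Read-out is Δlog CFU/mg cell protein from the postphagocytosis inoculum; no drug-free control is run at 72 h.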

Staphylococcus aureus [14] = test: Antibacterial activity against Staphylococcus aureus SCV isolated from cystic fibrosis patient infected in human THP-1 cells assessed as log reduction of intracellular CFU after 72 hrs; assay type: functional; procedure, shortened: as §3
Staphylococcus aureus [15] = test: Antibacterial activity against Staphylococcus aureus SCV isolated from cystic fibrosis patient infected in human THP-1 cells assessed as log reduction of intracellular CFU after 24 hrs; assay type: functional

With `CCCCCCCCCC(=O)N[C@@H](Cc1c[nH]c2ccccc12)C(=O)N[C@H](CC(N)=O)C(=O)N[C@@H](CC(=O)O)C(=O)N[C@@H]1C(=O)NCC(=O)N[C@@H](CCCN)C(=O)N[C@@H](CC(=O)O)C(=O)N[C@H](C)C(=O)N[C@@H](CC(=O)O)C(=O)NCC(=O)N[C@H](CO)C(=O)N[C@@H]([C@H](C)CC(=O)O)C(=O)N[C@@H](CC(=O)c2ccccc2N)C(=O)O[C@@H]1C` the Activity (Staphylococcus aureus [1]) was “Active”, the MIC (Staphylococcus aureus [2]) was 0.25 µg/mL (≈ 0.154 µM) and the MIC (Staphylococcus aureus [3]) was 0.125 µg/mL (≈ 0.0771 µM). It also gave an MIC (Staphylococcus aureus [4]) of 0.125 µg/mL (≈ 0.0771 µM), an MIC (Staphylococcus aureus [5]) of 0.25 µg/mL and an MIC (Staphylococcus aureus [6]) of 0.25 µg/mL (≈ 0.154 µM). The MIC (Staphylococcus aureus [7]) was 0.125 µg/mL (≈ 0.0771 µM), the Cmax [8] was 57000 ng/mL and the fraction unbound [9] was 0.1.
With `CCC[C@@H]1C[C@@H](C(=O)N[C@@H]([C@H]2O[C@H](SC)[C@H](O)[C@@H](O)[C@H]2O)[C@H](C)Cl)N(C)C1` [CLINDAMYCIN] the log10cfu (Staphylococcus aureus [10]) was 2, the Activity (Staphylococcus aureus [1]) was “Active” and the MIC (Staphylococcus aureus [2]) was 0.125 µg/mL (≈ 0.294 µM). For the same compound, the MIC (Staphylococcus aureus [3]) was 0.125 µg/mL (≈ 0.294 µM), the MIC (Staphylococcus aureus [4]) was 0.125 µg/mL (≈ 0.294 µM) and the MIC (Staphylococcus aureus [5]) was 0.125 µg/mL. It also gave an MIC (Staphylococcus aureus [6]) of 1 µg/mL (≈ 2.35 µM), an MIC (Staphylococcus aureus [7]) of 1 µg/mL (≈ 2.35 µM) and a Cmax [8] of 4000 ng/mL. For the same compound, the fraction unbound [9] was 0.1.
In the case of `CC(=O)O[C@H]1C[C@@]2(C)[C@@H](C[C@@H](O)[C@H]3[C@@]4(C)CC[C@@H](O)[C@@H](C)[C@@H]4CC[C@@]32C)/C1=C(\CCC=C(C)C)C(=O)O` [FUSIDIC ACID], the log10cfu (Staphylococcus aureus [10]) was 1, the Activity (Staphylococcus aureus [1]) was “Active” and the MIC (Staphylococcus aureus [2]) was 0.06 µg/mL (≈ 0.116 µM). For the same compound, the Activity (Staphylococcus aureus [11]) was “Active”, the MIC (Staphylococcus aureus [3]) was 0.03 µg/mL (≈ 0.0581 µM) and the MIC (Staphylococcus aureus [4]) was 0.125 µg/mL (≈ 0.242 µM). For the same compound, the Activity (Staphylococcus aureus [12]) was “Active”, the MIC (Staphylococcus aureus [5]) was 0.03 µg/mL and the MIC (Staphylococcus aureus [6]) was 0.03 µg/mL (≈ 0.0581 µM). It also gave an MIC (Staphylococcus aureus [7]) of 0.125 µg/mL (≈ 0.242 µM), a Cmax [8] of 30000 ng/mL and a fraction unbound [9] of 0.05.
In the case of `CC(=O)NC[C@H]1CN(c2ccc(N3CCOCC3)c(F)c2)C(=O)O1` [LINEZOLID], the log10cfu (Staphylococcus aureus [10]) was 1, the Activity (Staphylococcus aureus [1]) was “Active” and the Cmax [8] was 16000 ng/mL. The fraction unbound [9] was 0.31.
In the case of `COc1c(N2C[C@@H]3CCCN[C@@H]3C2)c(F)cc2c(=O)c(C(=O)O)cn(C3CC3)c12` [MOXIFLOXACIN], the Activity (Staphylococcus aureus [1]) was “Active”, the log10cfu (Staphylococcus aureus [13]) was 1 and the MIC (Staphylococcus aureus [2]) was 0.125 µg/mL (≈ 0.311 µM). The MIC (Staphylococcus aureus [3]) was 0.125 µg/mL (≈ 0.311 µM), the log10cfu (Staphylococcus aureus [14]) was 1 and the MIC (Staphylococcus aureus [4]) was 0.25 µg/mL (≈ 0.623 µM). The MIC (Staphylococcus aureus [5]) was 0.125 µg/mL, the MIC (Staphylococcus aureus [6]) was 2 µg/mL (≈ 4.98 µM) and the MIC (Staphylococcus aureus [7]) was 2 µg/mL (≈ 4.98 µM). For the same compound, the Cmax [8] was 4000 ng/mL.
For `CN[C@H](CC(C)C)C(=O)N[C@H]1C(=O)N[C@@H](CC(N)=O)C(=O)N[C@H]2C(=O)N[C@H]3C(=O)N[C@H](C(=O)N[C@H](C(=O)O)c4cc(O)cc(O)c4-c4cc3ccc4O)[C@H](O[C@H]3C[C@](C)(N)[C@@H](O)[C@H](C)O3)c3ccc(c(Cl)c3)Oc3cc2cc(c3O[C@@H]2O[C@H](CO)[C@@H](O)[C@H](O)[C@H]2O[C@H]2C[C@](C)(NCc3ccc(-c4ccc(Cl)cc4)cc3)[C@@H](O)[C@H](C)O2)Oc2ccc(cc2Cl)[C@H]1O` [ORITAVANCIN], the Activity (Staphylococcus aureus [1]) was “Active”, the log10cfu (Staphylococcus aureus [13]) was 1 and the MIC (Staphylococcus aureus [2]) was 0.015 µg/mL (≈ 0.00837 µM). For the same compound, the MIC (Staphylococcus aureus [3]) was 0.015 µg/mL (≈ 0.00837 µM), the log10cfu (Staphylococcus aureus [14]) was 1 and the MIC (Staphylococcus aureus [4]) was 0.03 µg/mL (≈ 0.0167 µM). The log10cfu (Staphylococcus aureus [15]) was 2.5, the MIC (Staphylococcus aureus [5]) was 0.015 µg/mL and the MIC (Staphylococcus aureus [6]) was 0.125 µg/mL (≈ 0.0697 µM). For the same compound, the MIC (Staphylococcus aureus [7]) was 0.03 µg/mL (≈ 0.0167 µM), the Cmax [8] was 25000 ng/mL and the fraction unbound [9] was 0.12.

Reference: ChEMBL document CHEMBL1687729, “Intracellular activity of antibiotics in a model of human THP-1 macrophages infected by a Staphylococcus aureus small-colony variant strain isolated from a cystic fibrosis patient: pharmacodynamic evaluation and comparison with isogenic normal-phenotype and revertant strains” (Antimicrob Agents Chemother, 2009)
